B1: tRNA (parent)
chain: GUUCCGUUGGCGUAAUGGUAACGCGUCUCCCUCCUAAGGAGAAGACUGCGGGUUCGAGUCCCGUACGGAACG

Variants at the floor of the assay were thinned out. Some results are limits rather than exact numbers.

The variants in this data set derive from B1. The data set can be described thus: yeast fitness relative to wild type (ratio to wild type); higher = fitter; tRNA-Arg(CCU), competitive growth, 37 C, YPD. In short, it runs like this:
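Changes in genotype frequencies gave Darwinian fitness relative to wild type. Frequencies were read by 100-nucleotide paired-end sequencing of gene amplicons before and after pooled Saccharomyces cerevisiae strains, carrying tRNA-Arg(CCU) gene variants at the native locus, were competed in YPD at 37°C for 24 hours in six replicates. A genotype was kept only with ≥ 100 starting reads, and estimates < 0.5 were set to 0.5.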
As for GUUCCGUUGGCGUAAAGGUAACGCGUCUCCCUCCUAGGGAGAGGACUGCGGGUUCGAGUCCCGUACGGAACG, the yeast fitness is ≤ 0.5. With GUUCCGUUGGCGUAAAGGUACCGCGUCUCCCUCCUAAGGAGAAAACUGCGGGUUCGAGACCCGUACGGAACG the figure was 0.847; with GUUCCGUUGGCGUAAAGGUACCGCGUCUCCCUCCUAAGGAGAAGACUGCGGGUUCGAAUCCCGUACGGAACG, ≤ 0.5. Consider GUUCCGUUGGCGUAUUGGUAACGCGUCACCCUGCUAAGGAGAAGACUGCGGGUUCAAGUCCCGUACGGAACG, for which the yeast fitness was ≤ 0.5. Consider GUUCCGUUGGCGUAAAGGUCACGGGUCUCCCUGCUAAGGAGAAGACUGCGGGUUCGAGUCCCGUACGGAACG, for which the yeast fitness is ≤ 0.5. As for GUUCCGUUGGCGUAAAGGUAACGCGUCUCCCUCCUAAGGCGAAGACUGCGGGUUAGAGUCCCGUAAGGAACG, the yeast fitness was ≤ 0.5. For GUUCCGUUGGCGUAAAGGUAACGCGUCUCCCUCCUAAGGAGAAGACUGCGGGUUCGAGUCCCGUACGGAACG, the yeast fitness was determined as 0.992. As to GUUCCGUUGGCGUAAAGGUAACGCGUCUCCCUCCUAAGGAGAUGACUGCGGGUUCGAGUCCCGUACGGAACG, the yeast fitness was 1.14. For GUUCCGUUGGCGUAAAGGUAACGCGUCUCCCUCCUAAGGAGAGGACUGCGGGUUCGAGUCCCGUACGGAACG, the yeast fitness is 1.01. GUUCCGUUGGCGUAUUGGUAACGCGUCACCCUGCUAAGGAGAAGACUGCGGGUUCGAGUCCCGUACGGAACG: the yeast fitness was found to be 0.561.

As to GUUCCGUUGGCGUAAAGGUGACGCGUCUCCCUCCUAAGGAGAAGACUGCGGGUUCGAGUCCAGUACGGAACG, the yeast fitness came out at 0.546. For the variant GUUCCGUUGGCGUAUUGGUAACGCGUCUCCCUCCAAAGGAGAGGACUGCGGGUUCGAGUCCCGUACCGAACG, the yeast fitness is ≤ 0.5. On to GUUCCGUUGGCGUAAAGGUAACGCGUCUCCCUCCUAAGGAGACGACUGUGGGUUCGAGUCCCGUACGGAACG, for which the yeast fitness stood at 0.656.

Consider GUUCCGUUGGCGUAUUGGUAACGCGUCCCCCUCCUAAGGAGAAGACUGCGGGUUGGAGUCCCGUACGGAACG, for which the yeast fitness came out at 0.589.

On to GUUCCGUUGGCGUAUUGGUAACGCGUCUCCCUCCUAAGGAGAAGACAGCGGGUUCGAAUCCCGUCCGGAACG, for which the yeast fitness was ≤ 0.5. With GUUCCGUUGGCGUAAAGGUAACGCGUCUCCCUCCUAAGGAGAAGCCUGCGGGUUCGAGUCCCCCACGGAACG the figure was ≤ 0.5; with GUUCCGUUGGCGUAUUGGUAACGCGUCUCCCUCCUAAGGAGAAGACUGCGGGAUCGAGUCCCGUACGGAACG, 0.648.

For the variant GUUCCGUUGGCGUAAAGGUAGCGCGUCUCCUUCGUAAGGAGAAGCCUGCGGGUUCGAGUCCCGUAGGGAACG, the yeast fitness is ≤ 0.5. Take GUUCCGUUGGCGUAAAGGUAACGCGUCUCCCUCCUAGGGCGAAGACUGCGGGUUCGAAUCCCGUACGGAACG: the yeast fitness amounted to 0.604.

As to GUUCCGUUGGCGUAAAGGUUACGGGUCUCCCUGCUAAGGAGAAGACUGCGGGUUCGAGUCCCGUGAGGAACG, the yeast fitness was ≤ 0.5. Turning to GUUCCGUUGGCGUAUUGGUAACGCGUCUCCCCCCUAAGGAGCAGACUGCGGGUUCGAGUCCCGUACGGAACG, the yeast fitness is 0.596. On to GUUCCGUUGGCGUAAAGGUUACGCGUCUCCCUCCUAAGGAGAAGAAUGCGGGUUCGAGUCCCGUACGGAACG, for which the yeast fitness was ≤ 0.5. With GUUCCGUUGGCGUAAAGGUAGCGCGUGUCCCUCCUAAGGAGAAGACUGCGGGUUCGGGUCCCGUACGGAACG the figure was ≤ 0.5; with GUUCCGUUGGCGUAAAGGUAACGCGUCUCCCUCCUAAGGAGAAGCCUGCGGGUUCGAGUCCCGUGCGGAACG, ≤ 0.5. With GUUCCGUUGGCGUAAAGGUCACGCGUCUGCCUCCUAAGGAGAAGACUGCGGGUUCGAGUCCCAUACGCAACG the figure was ≤ 0.5; with GUUCCGUUGGCGUAUUGGUAACGCGUCUCCCUCCCAAGGAAAAGACUGCGGGUUCGAGUACCGUUCGGGACG, 0.563; with GUUCCGUUGGCGUAAAGGUAACGCGUCUCCCUCCUAAGGAGAAGCCUGCGGGUUCGAGUCCCGUACGGCACG, 0.662. In the case of GUUCCGUUGGCGUAAAGGUUACGCGUCUCCCUCCUAAGGAGAAGACUGCGGGUUCGAGUCCCGUACGGAACG it was 0.855; in that of GUUCCGUUGGCGUAAAGGUGACGCGUCUCCCUCCUAAGGAGAAGACUGCGGGUUCGAGUCCCGUACGGAACG, 0.961.

For the variant GUUCCGUUGGCGUAAAGGUACCGCGUCUCCCUCCUACGGAGAAGACUGCGGGUUCGAGUCCCGUACGAAACG, the yeast fitness came out at 0.551. In the case of GUUCCGUUGGCGUAUUGGUAACGCGUCUCCCGCCUAAGGAGAAAACUGCGGAUUCGAGUCUCGUACGGCACG it was ≤ 0.5.

Turning to GUUCCGUUGGCGUAUUGGUAACGCGUCACCCUGCUAAGGAGAAGACUGCGGGUUCGAGUCCCGAACGGAACG, the yeast fitness was ≤ 0.5. With GUUCCGUUGGCGUAAAGGUAUCGAGUCUCCCUCCUAAGGAGAAGACUGCGGGUUCGAGUCCCGUACGGAACG the figure was ≤ 0.5; with GUUCCGUUGGCGUAAAGGUAACGCGUCUCCCUCCUACGGAGAAGACUGCGGGUUCGAGUACCGCACGGAACG, ≤ 0.5. For GUUCCGUUGGCGUAAAGGUAUCGCGUUUCCCUCCUAAGGUGAAGACUGCGGGUUCGAGUCCCGUUCGGACCG, the yeast fitness is ≤ 0.5. For the variant GUUCCGUUGGCGUAAAGGUGACGCGUUUCCCUCCUAAGGACAAGACUGCGGGUUCGAGUCCCAUACGGAACG, the yeast fitness was ≤ 0.5. In the case of GUUCCGUUGGCGUAAAGGUACCGCGUCUCCCUCCUGAGGAGAAAACUGCGGGUUCGAGACCCGUACGGAACG it was ≤ 0.5; in that of GUUCCGUUGGCGUAUUGGUAACGCGUCACCCUCCUAAGGAGAAAACUGCGGGUUCGAGUCCCGCACGGAACG, ≤ 0.5. As to GUUCCGUUGGCGUAUUGGUAACGCGUCCCCCUCCUAAGGAGAAAACUGCGGGUUCGGGUCCCGUACGGAACG, the yeast fitness is ≤ 0.5. Turning to GUUCCGUUGGCGUAAAGGUAACGCGUCUCCCUCCUAAGGAGGAGACUGGGGGUUCGAGUCCCGUACGGAACG, the yeast fitness came out at 0.542.

As to GUUCCGUUGGCGUAUUGGUAACGCGUCACCCUGCUAAGGAGAAGACUGCGGGUUCGAGUCCCGUGCGGAACG, the yeast fitness was ≤ 0.5.

Consider GUUCCGUUGGCGUAUUGGUAACGCGUCUCCCUCCUAAGGAGAAGACUGCGGGUUCGAGUCCCGGACGGUACG, for which the yeast fitness was ≤ 0.5. Regarding GUUCCGUUGGCGUAUUGGUAACGCGUCUCCCGCCUAAGGAGAAAACUGCGGGUUCGAGUCCCGUACGGAACG, the yeast fitness turned out to be 0.555. In the case of GUUCCGUUGGCGUAAAGGUACCGCGUCUCCCUCCUAAGGAGAAGACUGCGGGUUCGAGUCCCGUACGGAACG it was 0.686; in that of GUUCCGUUGGCGUAAAGGUACCGCGUCUUCCUCCUAAGGAGAAGACUGCGGGUUCGAGUCCCGUACGGAACG, ≤ 0.5; in that of GUUCCGUUGGCGUAAAGGUAGCGCGUCUCCCUCUUAAGGAGAAGACUGCGGGUUCGAGUCCCGUACCGAACG, ≤ 0.5.

With GUUCCGUUGGCGUAAAGGUAUCGCGUUUCCCUCCUAAGGUGAAGACUGCGGGUUCGAGUCCCGUAAGGAACG, the yeast fitness is ≤ 0.5. With GUUCCGUUGGCGUAAAGGUAACGCGUCUCCCUCCUCGGGAGAAGACUGCGGGUUCCAGUCCCGUACGGAACG the figure was ≤ 0.5; with GUUCCGUUGGCGUAAAGGUAUCGCGUCUCCCUCCUAAGGAGAAGCCUGCGGGUUCGAGUCCCGUACGGAACG, ≤ 0.5; with GUUCCGUUGGCGUAAAGGUUACGGGUCUCCCUGCUAAGGAGAAGACUGCGGGUUCGAGUCACGUACCGAACG, 0.561. Regarding GUUCCGUUGGCGUAAAGGUAACGCGUCUCCCUCCUAAGGAGAGGACUGCGGGUUCGAGUCCCGUACGGGGCG, the yeast fitness is ≤ 0.5. Regarding GUUCCGUUGGCGUAUUGGUAACGCGUCUCCCUCCUAAGGAGAAGACUGCGGGGUCGCGUCCCGUACGGUACG, the yeast fitness was 0.625. For the variant GUUCCGUUGGCGUAAAGGUAACGCGUCUCCCUCCUAUGGAGAAGACUGCGGGUUCGAGUCCAGUACGGAACG, the yeast fitness was ≤ 0.5. Take GUUCCGUUGGCGUAAAGGUAACGCGUCUCCCUCCUAUGGAGAAGACUGCGGGUUCGAGUCCGGUACGGAACG: the yeast fitness was ≤ 0.5. For the variant GUUCCGUUGGCGUAUUGGUAACGCGUCACCCUCCUAAGGCGAAGAGUGCGGGUUCGAGUCCCGUACGGAACG, the yeast fitness was ≤ 0.5. On to GUUCCGUUGGCGUAUUGGUAACGCGUCUCCCUCCUAAGGAGAAGACUGCGGGUGCGAGUCCCGUACGGAACG, for which the yeast fitness was found to be 0.539. On to GUUCCGUUGGCGUAUUGGUAACGCGUCUCCCUCCUAAGGAGAAGACUGCGGGUCCGAGUCCCGUACGGAACG, for which the yeast fitness came out at 0.703. Turning to GUUCCGUUGGCGUAAAGGUAACGCGUCUCCCUCCUACGGAGAAGACUGCGGGUUCGAGUCCCGUACGGAACG, the yeast fitness worked out at 0.653.

For the variant GUUCCGUUGGCGUAAAGGUAACGCGUCUCCCUCCUAAGGAGCAGACUGCGGGUACGAGUCCCGUACGGAACG, the yeast fitness was ≤ 0.5. With GUUCCGUUGGCGUAAAGGUAUCGCGUCUCCCUCCUAAGGAGAAGAUUGCGGGUUCGAGUCGCGUACGGAACG the figure was ≤ 0.5. Regarding GUUCCGUUGGCGUAAAGGUUACGCGUCUCCCUCCUAAGGAGAAGACUGCAGGUUCGAGUCCCGUACGGAACG, the yeast fitness came out at 0.513. In the case of GUUCCGUUGGCGUAUUGGUAACGCGUCACCCUCCUAAGGAGAAGACUGUGGGUUCGAGACCCGUAAGGAACG it was ≤ 0.5; in that of GUUCCGUUGGCGUAUUGGUAACGCGGCUCCCUCCAAAGGAAAAGACUGCGGGUUCGAGUCCCGUACGGAACG, ≤ 0.5; in that of GUUCCGUUGGCGUAAAGGUAACGCGUCUCCCUCCUAAGGAGGAGACUGCGGGUUCGAGUCCCGUACGGAACG, 0.749. GUUCCGUUGGCGUAUUGGUAACGCGCCUCCCUCCUAAGGAGAAGACUGCGGGUUCGAGUCCCGUACGGAACG: the yeast fitness was determined as 0.81. With GUUCCGUUGGCGUAUUGGUAACGCGUCACCCUCCUAAGGAGAAGACUGCGGGUUCGAGUCCCGUACGGAACG the figure was 0.57.

As for GUUCCGUUGGCGUAAAGGUACCGCGUCUCCCUCAUACGGAGAAGACUGCGGGUUCGAGUCCCGUACGAAACG, the yeast fitness was ≤ 0.5. In the case of GUUCCGUUGGCGUAAAGGUGGCGCGUCUCCCUCUUAAGGAGAAAACUGCGGGUUCGAGUCACGUACCGAACG it was ≤ 0.5; in that of GUUCCGUUGGCGUAAAGGUAACGCGUCUCCCUCCUAUGGAGAAGACUGCGGGUUCAAGUCCCGUUCGGAACG, ≤ 0.5. On to GUUCCGUUGGCGUAAAGGUAACGCGUCUCCCUCCUGAGGAGAAGACUGCGAGUUCGAGUCCCGCGCGGAACG, for which the yeast fitness was ≤ 0.5.

As for GUUCCGUUGGCGUAUUGGUAACGCGUCUCCCUCCUAAGGAGAAGACUGCGGGAUCGAGUCCCAUACGGAACG, the yeast fitness is ≤ 0.5. With GUUCCGUUGGCGUAAAGGUAACGCGUCUCCCUCCUAAGGAGUAGACUGCGGGUUCAAAUCCCGUACGGAACG, the yeast fitness was found to be 0.817. On to GUUCCGUUGGCGUAAAGGUCAUGCGUCUCCCUUCUAAGGAGGAGACUGCGGGUUCGAGUCCCGUACGGAACG, for which the yeast fitness was ≤ 0.5. For the variant GUUCCGUUGGCGUAUUGGUAACGCGUCUCCCCCCUAAGGAGAAGACUGCGGCUUCGAGUCCCGUACGGAACG, the yeast fitness is 0.539. On to GUUCCGUUGGCGUAUUGGUAACGCGUCACCCUCCUAAAGAGAAGACUGCGGCUUCGAGUGCCGUACGGAACG, for which the yeast fitness was ≤ 0.5.

The values are drawn from the RNAGym collection of RNA variant scans (doi:10.1126/science.aae0568).
